BAP1 block = human BAP1 deubiquitinase inhibition. 0.48% of 72,000 active. recombinant BAP1, Ub-AMC hydrolysis fluorescence kinetic; stronger effect = lower value. calls only at 20 µM;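 active = activity remaining at or below 50% of control, provided the compound also passes the data quality filters; inactive = the rest, including low values that fail the filters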;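 also: 100% = DMSO wells rate and 0% = substrate alone blank rate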
FXIa inh mix = blocks human factor XIa in pooled compound mixtures | purified FXIa, fluorogenic substrate | inhibition, % at 5 µM | 0.19% of 62,000 active | AID 680;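 also: each value is inhibition by a whole ten-compound pool holding the compound; 0% = enzyme with no mixture and 100% = wells lacking enzyme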
HePTP inh = blocks human HePTP tyrosine phosphatase. 0.64% of 110,000 active. inhibition, % at 20 µM. P35236. recombinant HePTP phosphatase activity, OD absorbance; in the data active = inhibition above about 50%;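 also: plate controls were vehicle for no effect and reference inhibitor for full effect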
Target sequence (P35236 whole entry, looked up): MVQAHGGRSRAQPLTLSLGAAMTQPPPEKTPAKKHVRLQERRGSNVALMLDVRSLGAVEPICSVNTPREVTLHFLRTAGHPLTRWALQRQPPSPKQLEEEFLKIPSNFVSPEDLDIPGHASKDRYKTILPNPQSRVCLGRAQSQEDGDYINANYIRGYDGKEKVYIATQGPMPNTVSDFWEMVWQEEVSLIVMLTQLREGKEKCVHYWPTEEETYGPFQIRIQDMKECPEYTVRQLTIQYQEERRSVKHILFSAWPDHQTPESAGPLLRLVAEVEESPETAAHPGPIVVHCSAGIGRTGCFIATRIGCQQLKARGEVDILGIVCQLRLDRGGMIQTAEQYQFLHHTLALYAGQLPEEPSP
AP ELISA ortho = alternative pathway complement inhibition, orthogonal assay. Human serum alternative complement pathway, LPS-coated ELISA, C3 deposition; tested in compound mixtures. inhibition, % at 5 µM. 0.08% of 62,000 active;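 active = inhibition above 30% in each of the two pooled mixtures holding the compound, so the lower value exceeds 30%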;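 also: 0% = serum in Mg-EGTA without compound and 100% = EDTA serum blank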
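Test system: human serum complement alternative pathway, C3 deposition onto LPS / Medium: Mg2+-EGTA GVB++ buffer containing human serum at 1:15 dilution / Probe or stimulus: Plate-bound LPS / Times: 1 h at 37 °C / Signal: ELISA with HRP anti-human C3 antibody, TMB substrate, absorbance 450 nm / Measure: percent inhibition / Repeats: two pool placements per compound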
FXIIa mix inh = inhibitors of human coagulation factor XIIa, pooled mixtures | 0.2% of 62,000 active | P00748 | inhibition, % at 5 µM | purified FXIIa, fluorogenic substrate;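 also: 0% = enzyme without compound and 100% = no enzyme blank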
* hit, by the source's call; i = inactive; x = no result shown; + = active, no number. Shown are actives, neighbours in structure and some others; about 1% of the full set was active somewhere. Rule as the data show it, unless noted: active = inhibition above about 20% (passing the limit was not always enough); inactive = the rest.

SMILES	BAP1 block	FXIa inh mix	HePTP inh	AP ELISA ortho	FXIIa mix inh
C=CCN1C(=O)/C(=C\c2ccc(-c3ccc(Br)cc3)o2)C(=O)NC1=S	x	x	100*	x	x
COc1cccc(-c2csc(/C(C#N)=C/c3sccc3C)n2)c1	x	x	3	x	x
Cc1cccc(NC(=O)C2CCCN2C(=O)OC(C)(C)C)c1 (stereo unspecified)	x	x	9	x	x
O=C(N/N=C\c1cc(I)ccc1O)c1ccc(Br)cc1	x	x	103*	x	x
O=C1CN(CC(=O)N2CCOCC2)c2ccccc2O1	i	9	7	23	22*
O=C(O)CN1C(=O)/C(=C2\SC(=S)N(/N=C/c3cc([N+](=O)[O-])ccc3O)C2=O)c2ccccc21	x	x	102*	x	x
COc1ccccc1CNC(=O)c1cnc2ccccn2c1=O	i	21*	5	0	0
COc1ccc(C(=O)NC2CCSC2=O)cc1[N+](=O)[O-] (stereo unspecified)	x	x	-7	x	x
COc1ccccc1C1C(C(C)=O)=C(O)C(=O)N1c1nc2ccccc2s1 (stereo unspecified)	x	x	-11	x	x
CC(C)Oc1ccc(-c2cc(C(=O)O)c3ccccc3n2)cc1	x	x	104*	x	x
Clc1ccccc1CN1CCN(N=Cc2cccc(Cl)c2Cl)CC1	x	x	1	x	x
COc1ccc2nc(N3CCC(O)CC3)c(C#N)cc2c1	i	3	-3	15	12
COc1ccc(CC(=O)Nc2c3c(nn2-c2cc(C)cc(C)c2)CSC3)cc1	i	x	x	x	x
CCOc1cccc(C(=O)Nc2nnc(-c3ccccc3C)s2)c1	x	x	5	x	x
O=C(CCCn1c(=S)[nH]c2cc3c(cc2c1=O)OCO3)N1CCN(c2ccccc2)CC1	i	16	8	17	-20
CC1=C(C#N)C(=O)NC(=O)/C1=C\c1ccc(-c2ccc(Cl)c(Cl)c2)o1	x	x	67*	x	x
CC1CCN(CCCNC(=O)C2CCN(S(=O)(=O)N3CCCCC3)CC2)CC1	i	-3	8	21	-2
CC(=O)N1C(=O)NC2CC1NC(=O)N2C(C)=O	x	x	-1	x	x
CCCc1ccc(Oc2c(-c3ccc(OCC)cc3O)n[nH]c2C)cc1	i	x	x	x	x
CC(=O)Nc1ccc(NC(=O)c2ccc(OCC(C)C)cc2)cc1	x	x	-18	x	x
CC1CCCCN1CCNC(=O)C1CCN(S(=O)(=O)N2CCCCC2)CC1 (stereo unspecified)	i	-3	-1	5	21*
Cc1ccc(OCCOc2ccccc2C=O)cc1	x	x	0	x	x
Cc1c(NC(=O)C2CCCN(S(=O)(=O)c3cnc[nH]3)C2)c(=O)n(-c2ccccc2)n1C (stereo unspecified)	i	24*	12	5	2
CCc1ccc2oc(=O)cc(CN3CCN(c4ccc(F)cc4)CC3)c2c1	i	8	3	12	-3
Cc1ccc(N2C(=O)C(Cl)=C(NC3CCCCC3)C2=O)c(C)c1	i	x	x	x	x
SMILES	BAP1 block	FXIa inh mix	HePTP inh	AP ELISA ortho	FXIIa mix inh
C=CCN1C(=O)/C(=C\c2cc(Br)cc(Cl)c2O)C(=O)NC1=S	x	x	-3	x	x
CCN(CC)C(=O)c1sc(NC(=O)c2cc(Cl)ccc2Cl)c(C#N)c1C	x	x	104*	x	x
CCC(C)[C@@H](NC(=O)OC(C)(C)C)c1nnc(S(=O)(=O)Cc2cccc(C)c2)o1 (stereo partly specified)	i	21*	-6	6	12
O=C(Nc1ccccc1C(=O)N1CCOCC1)c1ccco1	i	0	-2	6	-17
CCOC(=O)C1=C(C)N=c2s/c(=C\c3ccco3)c(=O)n2C1c1ccccc1 (stereo unspecified)	x	x	8	x	x
COc1ccc(Cc2nnc(NC(=O)Cc3cccs3)s2)cc1OC	+	x	x	x	x
CC(C)c1ccc(-c2cc(C(=O)O)c3ccccc3n2)cc1	x	x	1	x	x
O=S(=O)(NNc1ccccc1)c1ccc(Cl)cc1	x	x	10	x	x
Fc1ccc(C2C=C(c3cccs3)Nc3nnnn32)cc1 (stereo unspecified)	i	x	x	x	x
Cc1sc(NC(=O)c2ccco2)c(CN2CCN(c3ccccn3)CC2)c1C	i	46*	9	16	3
CCCCCCCCCCCCCCCCOCC(COCC(F)(F)F)OP(=O)(O)OCO (stereo unspecified)	+	x	x	x	x
O=C(O)CSC12CC3CC(C1)CC(C(=O)O)(C3)C2	i	24*	12	-5	-4
O=C1N=c2ccccc2=C1N=Nc1nc(O)c(-c2c(O)[nH]c3ccccc23)s1	x	x	66*	x	x
O=S(=O)(Nc1cccnc1)c1cccs1	i	45*	11	5	5
CCOC(=O)c1ccccc1NC(=O)CN(c1cccc(OC)c1)S(=O)(=O)c1ccccc1	x	x	-5	x	x
COc1ccc(-c2cn3c(C)c(C(=O)N4CCc5ccccc5C4)sc3n2)cc1	+	1	-11	2	2
COc1ccc(-n2c(CNC(=O)c3ccc(S(=O)(=O)N4CCCC4)cc3)n[nH]c2=S)cc1	i	-5	3	7	22*
Cc1ccc(S(=O)(=O)Nc2cc(C(C)(C)C)c(O)c(C(C)(C)C)c2)cc1	x	x	-2	x	x
Cc1ccc(-n2nc3cc(C)c(NC(=O)COc4ccc([N+](=O)[O-])cc4)cc3n2)cc1	x	x	-4	x	x
Cc1ccc([N+](=O)[O-])cc1-c1ccc(/C=C2/C(=O)NN(c3ccc(Cl)cc3)C2=O)o1	x	x	94*	x	x
O=C(O)c1ccc(-c2ccc(/C=C3\SC(=S)N(c4ccc([N+](=O)[O-])cc4)C3=O)o2)cc1	x	x	103*	x	x
COc1ccc(C(=O)N/N=C/c2cc(OC)c(O)c([N+](=O)[O-])c2)cc1OC	x	x	-7	x	x
COc1ccc(N2C(=O)/C(=C/c3ccc(Br)o3)SC2=S)cc1	x	x	51*	x	x
CN1C(=O)/C(=C2/SC(=S)N(CCC(=O)O)C2=O)c2cc(Br)ccc21	x	x	104*	x	x
CCn1cc(/C=C2\C(=O)NC(=O)N(c3ccccc3)C2=O)c2ccccc21	x	x	-7	x	x
SMILES	BAP1 block	FXIa inh mix	HePTP inh	AP ELISA ortho	FXIIa mix inh
CN(CC(=O)NC1CCCc2ccccc21)S(=O)(=O)c1ccc2c(c1)c(=O)n(C)c(=O)n2C (stereo unspecified)	i	7	2	8	26*
COc1ccc(N2CCN(Cc3cc(=O)oc4ccc(Cl)cc34)CC2)cc1	i	-20	5	13	5
COc1ccc(C(=S)N2CCCC2)c(OC)c1	x	x	94*	x	x
CCOC(=O)C1=C(O)/C(=C/c2ccccc2O)N=C1C	x	x	-3	x	x
CCc1nnc(NC(=O)C2CCN(C(=O)NC3CCCCC3)CC2)s1	i	2	2	34*	4
O=C(COc1ccc(Cl)cc1)Nc1ccc2oc(-c3ccccc3F)nc2c1	x	x	57*	x	x
COc1cc(/C=C2/SC(=S)NC2=O)ccc1OS(=O)(=O)c1ccccc1[N+](=O)[O-]	x	x	59*	x	x
COc1ccc2c(c1OC)C(=O)OC2Nc1cc(S(N)(=O)=O)ccc1O (stereo unspecified)	x	x	5	x	x
CCCC1=NN2C(=N)/C(=C/c3ccc(-c4ccc(C(=O)OCC)cc4)o3)C(=O)N=C2S1	x	x	-9	x	x
CC(C)(C)c1ccc(C(=O)NNC(=O)c2ccc(Cl)cc2Cl)cc1	x	x	0	x	x
COC(=O)/C=C(\C)NCCN/C(C)=C/C(=O)OC	x	x	105*	x	x
CCOC(=O)c1c(NC(=O)C(C)C)sc(C(C)=O)c1C	i	x	x	x	x
COc1c(Br)cc(Cl)cc1/C=C1\C(=O)NC(=S)N(c2ccc(C)cc2)C1=O	x	x	103*	x	x
CCOc1cc(C2C(C(=O)OC)=C(C)NC3=C2C(=O)CC(c2ccccc2)C3)cc(Br)c1O (stereo unspecified)	i	x	x	x	x

Screening data as filed in PubChem.
